Data reported in ChEMBL document CHEMBL2396577, “Design, synthesis and biological activity evaluation of desloratadine analogues as H1 receptor antagonists” (Bioorg Med Chem, 2013).

Key:
[1] = target: Histamine H1 receptor (Cavia porcellus) (UniProt P31389); test: Antagonist activity at histamine H1 receptor in guinea pig ileum assessed as inhibition of histamine-induced smooth muscle contraction at 0.2 mg/mL after 3 mins (reference value: 3.37 +/- 1.05 g); format: tissue-based
[2] = target: Histamine H1 receptor (Cavia porcellus) (UniProt P31389); test: Antagonist activity at histamine H1 receptor in guinea pig ileum assessed as inhibition of histamine-induced smooth muscle spasm at 0.2 mg/mL after 3 mins (reference value: 1.27 +/- 5.65%); format: tissue-based; set-up: scale not given: the % may be the effect or the level left
Cavia porcellus [3] = test: Antiasthamatic activity in histamine-induced guinea pig asthma model assessed as prolongation of asthmogenic latent period at 0.01 mg/kg, ig pretreated for 60 mins prior to histamine-challenge (reference value: 127.10 +/- 40.46 seconds); format: functional; conditions: route intragastric
Mus musculus [4] = test: Toxicity in mouse assessed as change in body activity at 0.05 to 0.2 mg/kg measured for 7 days; format: organism-based; set-up: dose 0.05-0.2 mg/kg; conditions: in vivo, 168 h
Method in brief: (§1)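 Groups of 10 received saline 10 mL/kg, desloratadine 1 mg/kg, or compound at a low dose (0.05 mg/kg) or high dose (0.2 mg/kg), all at a dosing volume of 10 mL/kg. Over the following seven days, mental state, body activity and abnormal signs were observed: sleep, excitement, irritability, convulsion, salivation and muscle tremor.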

Mus musculus [5] = test: Toxicity in mouse assessed as salivation at 0.05 to 0.2 mg/kg measured for 7 days; format: organism-based; set-up: dose 0.05-0.2 mg/kg; conditions: in vivo, 168 h; method in brief: as §1
Mus musculus [6] = test: Toxicity in mouse assessed as effect on pentobarbital sodium-induced hypnotic effect measured as recovery of righting reflex at 100 mg/kg pretreated for 30 mins prior to pentobarbital sodium-challenge; format: organism-based; set-up: dose 100 mg/kg; conditions: in vivo
Mus musculus [7] = test: Toxicity in mouse assessed as effect on pentobarbital sodium-induced hypnotic effect measured as loss of righting reflex latency at 50 mg/kg pretreated for 30 mins prior to pentobarbital sodium-challenge; format: organism-based; set-up: dose 50 mg/kg; conditions: in vivo
Ileum [8] = test: Toxicity in guinea pig ileum assessed as effect on acetylcholine-induced smooth muscle contraction at 1.4 ug/mL after 3 mins (reference value: 5.17 +/- 0.36 g); format: tissue-based, Cavia porcellus
Mus musculus [9] = test: Toxicity in mouse assessed as muscle tremor at 0.05 to 0.2 mg/kg measured for 7 days; format: organism-based, Muscle tissue; set-up: dose 0.05-0.2 mg/kg; conditions: in vivo, 168 h; method in brief: as §1
Ileum [10] = test: Toxicity in guinea pig ileum assessed as effect on acetylcholine-induced smooth muscle spasm at 2 ug/mL after 3 mins (reference value: 1.31 +/- 3.66%); format: tissue-based, Cavia porcellus; conditions: in vivo
Mus musculus [11] = test: Toxicity in mouse assessed as effect on pentobarbital sodium-induced hypnotic effect measured as loss of righting reflex latency at 200 mg/kg pretreated for 30 mins prior to pentobarbital sodium-challenge; format: organism-based; set-up: dose 200 mg/kg; conditions: in vivo
Ileum [12] = test: Toxicity in guinea pig ileum assessed as effect on acetylcholine-induced smooth muscle spasm at 1.4 ug/mL after 3 mins (reference value: 1.31 +/- 3.66%); format: tissue-based, Cavia porcellus; conditions: in vivo
Mus musculus [13] = test: Toxicity in mouse assessed as excitement at 0.05 to 0.2 mg/kg measured for 7 days; format: organism-based; set-up: dose 0.05-0.2 mg/kg; conditions: in vivo, 168 h; method in brief: as §1
Mus musculus [14] = test: Toxicity in mouse assessed as irritability at 0.05 to 0.2 mg/kg measured for 7 days; format: organism-based; set-up: dose 0.05-0.2 mg/kg; conditions: in vivo, 168 h; method in brief: as §1
Mus musculus [15] = test: Toxicity in mouse assessed as effect on pentobarbital sodium-induced hypnotic effect measured as recovery of righting reflex at 50 mg/kg pretreated for 30 mins prior to pentobarbital sodium-challenge; format: organism-based; set-up: dose 50 mg/kg; conditions: in vivo
Mus musculus [16] = test: Toxicity in mouse assessed as convulsion at 0.05 to 0.2 mg/kg measured for 7 days; format: organism-based; set-up: dose 0.05-0.2 mg/kg; conditions: in vivo, 168 h; method in brief: as §1
Ileum [17] = test: Toxicity in guinea pig ileum assessed as effect on acetylcholine-induced smooth muscle contraction at 2 ug/mL after 3 mins (reference value: 5.17 +/- 0.36 g); format: tissue-based, Cavia porcellus
Mus musculus [18] = test: Toxicity in mouse assessed as sleep abnormality at 0.05 to 0.2 mg/kg measured for 7 days; format: organism-based; set-up: dose 0.05-0.2 mg/kg; conditions: in vivo, 168 h; method in brief: as §1
Mus musculus [19] = test: Toxicity in mouse assessed as change in mental state at 0.05 to 0.2 mg/kg measured for 7 days; format: organism-based; set-up: dose 0.05-0.2 mg/kg; conditions: in vivo, 168 h; method in brief: as §1
Ileum [20] = test: Toxicity in guinea pig ileum assessed as effect on acetylcholine-induced smooth muscle spasm at 0.6 ug/mL after 3 mins (reference value: 1.31 +/- 3.66%); format: tissue-based, Cavia porcellus; conditions: in vivo
Ileum [21] = test: Toxicity in guinea pig ileum assessed as effect on acetylcholine-induced smooth muscle contraction at 0.6 ug/mL after 3 mins (reference value: 5.17 +/- 0.36 g); format: tissue-based, Cavia porcellus
Ileum [22] = test: Toxicity in guinea pig ileum assessed as effect on acetylcholine-induced smooth muscle contraction at 0.2 ug/mL after 3 mins (reference value: 5.17 +/- 0.36 g); format: tissue-based, Cavia porcellus
Ileum [23] = test: Toxicity in guinea pig ileum assessed as effect on acetylcholine-induced smooth muscle spasm at 0.2 ug/mL after 3 mins (reference value: 1.31 +/- 3.66%); format: tissue-based, Cavia porcellus; conditions: in vivo
Ileum [24] = test: Toxicity in guinea pig ileum assessed as effect on acetylcholine-induced smooth muscle spasm at 0.1 ug/mL after 3 mins (reference value: 1.31 +/- 3.66%); format: tissue-based, Cavia porcellus; conditions: in vivo
Ileum [25] = test: Toxicity in guinea pig ileum assessed as effect on acetylcholine-induced smooth muscle contraction at 0.1 ug/mL after 3 mins (reference value: 5.17 +/- 0.36 g); format: tissue-based, Cavia porcellus
Mus musculus [26] = test: Toxicity in mouse assessed as effect on pentobarbital sodium-induced hypnotic effect measured as recovery of righting reflex at 1 mg/kg pretreated for 30 mins prior to pentobarbital sodium-challenge; format: organism-based; set-up: dose 1 mg/kg; conditions: in vivo
Method in brief: (§2)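 Mice, 10 per group. Groups: saline, pentobarbital alone, pentobarbital plus desloratadine 1 mg/kg, pentobarbital plus test agent at 0.05 or 0.2 mg/kg. 30 min after dosing, 1% pentobarbital sodium given i.p. at 100 mg/kg (10 mL/kg). Latency to loss of righting reflex and time to its recovery recorded, in min.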

Mus musculus [27] = test: Toxicity in mouse assessed as effect on pentobarbital sodium-induced hypnotic effect measured as loss of righting reflex latency at 1 mg/kg pretreated for 30 mins prior to pentobarbital sodium-challenge; format: organism-based; set-up: dose 1 mg/kg; conditions: in vivo; method in brief: as §2
Cavia porcellus [28] = test: Antiasthamatic activity in histamine-induced guinea pig asthma model assessed as prolongation of asthmogenic latent period at 1 mg/kg, ig pretreated for 60 mins prior to histamine-challenge (reference value: 127.10 +/- 40.46 seconds); format: functional; conditions: route intragastric

Sequence of Histamine H1 receptor (Cavia porcellus) (P31389 whole entry): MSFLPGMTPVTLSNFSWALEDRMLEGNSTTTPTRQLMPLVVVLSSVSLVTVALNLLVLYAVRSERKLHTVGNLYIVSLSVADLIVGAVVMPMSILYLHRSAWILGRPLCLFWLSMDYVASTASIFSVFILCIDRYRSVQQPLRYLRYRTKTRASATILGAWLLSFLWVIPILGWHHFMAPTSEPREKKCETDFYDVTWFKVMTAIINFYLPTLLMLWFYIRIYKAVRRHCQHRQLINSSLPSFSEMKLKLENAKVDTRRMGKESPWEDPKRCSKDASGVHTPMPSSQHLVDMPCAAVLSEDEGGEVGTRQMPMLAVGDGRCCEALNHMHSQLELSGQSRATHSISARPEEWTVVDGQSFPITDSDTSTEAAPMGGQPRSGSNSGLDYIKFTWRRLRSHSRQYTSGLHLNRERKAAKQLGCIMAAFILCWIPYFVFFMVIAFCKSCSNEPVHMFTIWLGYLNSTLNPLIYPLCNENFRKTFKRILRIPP

| SMILES | Activity [1] | Activity [2] | Time (Cavia porcellus [3]) | Activity (Mus musculus [4]) | Activity (Mus musculus [5]) | Time (Mus musculus [6]) | Time (Mus musculus [7]) | Activity (Mus musculus [9]) | Time (Mus musculus [11]) | Activity (Mus musculus [13]) | Activity (Mus musculus [14]) | Time (Mus musculus [15]) | Activity (Mus musculus [16]) | Activity (Mus musculus [18]) | Activity (Mus musculus [19]) | other results |
| --- | --- | --- | --- | --- | --- | --- | --- | --- | --- | --- | --- | --- | --- | --- | --- | --- |
| OC1CCC(N2CCC(=C3c4ccc(Cl)cc4CCc4cccnc43)CC2)CC1 (stereo not given) | 2.93 g | 13% | 222 s |  |  |  |  |  |  |  |  |  |  |  |  |  |
| OCCCN1CCC(=C2c3ccc(Cl)cc3CCc3cccnc32)CC1 | 1.73 g | 45.2% | 221.9 s | Non-toxic | Non-toxic | 100 min | 1.54 min | Non-toxic | 1.46 min | Non-toxic | Non-toxic | 76 min | Non-toxic | Non-toxic | Non-toxic | Activity (Ileum [8]): 6.72 g; Activity (Ileum [10]): 67.06%; Activity (Ileum [12]): 58.27%; Activity (Ileum [17]): 6.04 g |
| ClCCCN1CCC(=C2c3ccc(Cl)cc3CCc3cccnc32)CC1 | 1.81 g | 43% | 256.9 s | Non-toxic | Non-toxic | 120 min | 1.48 min | Non-toxic | 1.58 min | Non-toxic | Non-toxic | 97 min | Non-toxic | Non-toxic | Non-toxic | Activity (Ileum [8]): 5.68 g; Activity (Ileum [12]): 69.51%; Activity (Ileum [20]): 47.21%; Activity (Ileum [21]): 8.56 g |
| Clc1ccc2c(c1)CCc1cccnc1C2=C1CCN(C2CCCCC2)CC1 | 2.57 g | 29.4% | 250.3 s |  |  |  |  |  |  |  |  |  |  |  |  |  |
| O=C1c2ccccc2C(=O)N1CCCN1CCC(=C2c3ccc(Cl)cc3CCc3cccnc32)CC1 | 2.71 g | 26.6% | 247.9 s |  |  |  |  |  |  |  |  |  |  |  |  |  |
| FCCCN1CCC(=C2c3ccc(Cl)cc3CCc3cccnc32)CC1 | 1.74 g | 48.7% | 269.4 s | Non-toxic | Non-toxic | 123 min | 1.47 min | Non-toxic | 1.45 min | Non-toxic | Non-toxic | 98 min | Non-toxic | Non-toxic | Non-toxic | Activity (Ileum [22]): 9.11 g; Activity (Ileum [20]): 62.47%; Activity (Ileum [21]): 6.58 g; Activity (Ileum [23]): 54.35% |
| CN(C)CCCN1CCC(=C2c3ccc(Cl)cc3CCc3cccnc32)CC1 | 2.66 g | 30.4% | 212.8 s |  |  |  |  |  |  |  |  |  |  |  |  |  |
| Clc1ccc2c(c1)CCc1cccnc1C2=C1CCN(C2CCC(Cl)CC2)CC1 (stereo not given) | 1.29 g | 61.1% | 325.2 s | Non-toxic | Non-toxic | 103 min | 1.61 min | Non-toxic | 1.62 min | Non-toxic | Non-toxic | 82 min | Non-toxic | Non-toxic | Non-toxic | Activity (Ileum [8]): 5.59 g; Activity (Ileum [10]): 70.61%; Activity (Ileum [12]): 61.39%; Activity (Ileum [17]): 4.4 g |
| CCCN1CCC(=C2c3ccc(Cl)cc3CCc3cccnc32)CC1 | 1.8 g | 42.5% | 255.1 s | Non-toxic | Non-toxic | 99 min | 1.47 min | Non-toxic | 1.61 min | Non-toxic | Non-toxic | 76 min | Non-toxic | Non-toxic | Non-toxic | Activity (Ileum [22]): 7.51 g; Activity (Ileum [20]): 73.09%; Activity (Ileum [21]): 4.38 g; Activity (Ileum [23]): 56.14% |
| CN1[C@@H]2CC[C@H]1CC(OC(=O)[C@H](CO)c1ccccc1)C2 (stereo partly drawn) [ENDO-ATROPINE] |  |  |  |  |  |  |  |  |  |  |  |  |  |  |  | Activity (Ileum [24]): 74.9%; Activity (Ileum [25]): 3.47 g |
| Clc1ccc2c(c1)CCc1cccnc1C2=C1CCN(C2CC=CCC2)CC1 (stereo not given) | 2.38 g | 28.3% | 262.7 s |  |  |  |  |  |  |  |  |  |  |  |  |  |
| NCCCN1CCC(=C2c3ccc(Cl)cc3CCc3cccnc32)CC1 | 2.36 g | 26% | 182.8 s |  |  |  |  |  |  |  |  |  |  |  |  |  |
| Clc1ccc2c(c1)CCc1cccnc1C2=C1CCNCC1 [DESLORATADINE] | 1.67 g | 49.1% |  |  |  |  |  |  |  |  |  |  |  |  |  | Time (Mus musculus [26]): 93 min; Time (Mus musculus [27]): 2.23 min; Time (Cavia porcellus [28]): 278.2 s |
